Six compounds from ChEMBL document CHEMBL1649062, “Integration of lead optimization with crystallography for a membrane-bound ion channel target: discovery of a new class of AMPA receptor positive allosteric modulators” (J Med Chem, 2011) can be followed below.

In brackets after ≈: the same amount, converted by molar mass. Where only a bound is given, the exact number is not on record here.

Data set [1] in a line: Distribution coefficient, log D of the compound. Type of data set: physicochemical. Particulars: octanol/water.
A short description of data set [2]: Kinetic solubility of the compound in phosphate buffered saline of pH 7.4. Type of data set: physicochemical. In short, it runs like this:
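Kinetic solubility: 10 mM DMSO stock, 5 μL diluted to 100 μL with pH 7.4 phosphate-buffered saline, equilibrated 1 h at room temperature, filtered, filtrate quantified by calibrated flow-injection chemiluminescent nitrogen detection.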

A further data set concerns the target Cytochrome P450 2C9 (Homo sapiens, UniProt P11712). The data set is described as follows: Inhibition of human CYP2C9 by fluorescence assay. Type of data set: ADME. In short, it runs like this: (§1)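 Recombinant human CYP bactosomes (0.1 mg/mL) in 50 mM potassium phosphate pH 7.4, preincubated 10 min at 37 °C with test compound (0.1-10 μM, 7 concentrations) and fluorogenic substrate. Substrates: ethoxyresorufin 0.5 μM (1A2), FCA 50 μM (2C9), BMC 10 μM (2C19), MMC 10 μM (2D6), DEF 1 μM or 7-BQ 25 μM (3A4). Reaction started with NADPH regenerating system; metabolite formation read over 10 min. IC50 from percent of control rate; miconazole control; triplicate.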

Data set [3] has as its target T1, Glutamate receptor 2 (Homo sapiens, UniProt P42262). The data set is described as follows: Allosteric modulation of human recombinant GluA2 receptor flip isoform expressed in HEK293 cells assessed as potentiation of glutamate-induced calcium influx by Fluo-4/FLIPR method relative to cyclothiazide. Format: cell-based. In short, it runs like this: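 Stable GluA2 flip (unedited) cells seeded to confluence 2-3 days before assay; washed in HEPES buffer (145 NaCl, 5 KCl, 2 CaCl2, 1 MgCl2, 5.5 glucose, pH 7.3), loaded with 2 μM Fluo4-AM 60 min at room temperature. FLIPR dual addition: compound 5 min before 100 μM glutamate; fluorescence rise expressed against maximal cyclothiazide response, fitted pEC50 and Asym max; n ≥ 3.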

Another data set addresses Cytochrome P450 2C19 (Homo sapiens, UniProt P33261). The data set is described as follows: Inhibition of human CYP2C19 by fluorescence assay. Format: ADME. An outline of the steps:
as §1

Data set [4] addresses T1, Glutamate receptor 2. The data set is described as follows: Allosteric modulation of human recombinant GluA2 receptor flip isoform expressed in HEK293 cells assessed as potentiation of glutamate-induced calcium influx by Fluo-4/FLIPR method. Format: cell-based. An outline of the steps:
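Stable GluA2 flip (unedited) cell line grown in DMEM/F12 with 10% FBS and seeded to confluence 2-3 days before use. Cells washed in HEPES buffer (pH 7.3) and loaded with 2 μM Fluo-4 AM for 60 min at room temperature. On FLIPR, compound was added 5 min before 100 μM glutamate. pEC50 and asymptotic maximum are relative to the maximal response to cyclothiazide, n ≥ 3.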

Another data set addresses Cytochrome P450 3A4 (Homo sapiens, UniProt P08684). The data set is described as follows: Inhibition of human CYP3A4 by fluorescence assay. Format: ADME. An outline of the steps:
as §1

Data set [5] can be described thus: Inhibition of human CYP450 by fluorescence assay. Format: ADME. An outline of the steps:
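Recombinant human CYP1A2, 2C9, 2C19, 2D6 and 3A4 bactosomes (0.1 mg/mL protein) preincubated 10 min at 37 °C in 50 mM potassium phosphate pH 7.4 with test compound (0.1–10 μM, methanol 3–4.5% final) and fluorogenic probe: ethoxyresorufin 0.5 μM (1A2), FCA 50 μM (2C9), BMC 10 μM (2C19), MMC 10 μM (2D6), DEF 1 μM or 7-BQ 25 μM (3A4). NADPH-regenerating system added; fluorescent metabolite read 10 min; rate as % control; IC50 fitted; triplicate.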

The target in the next data set is Cytochrome P450 2D6 (Homo sapiens, UniProt P10635). The data set is described as follows: Inhibition of human CYP2D6 by fluorescence assay. Format: ADME. In short, it runs like this: as §1
For the next data set, the target named is T2, Cytochrome P450 1A2 (Homo sapiens, UniProt P05177).
T2 sequence (P05177 whole entry): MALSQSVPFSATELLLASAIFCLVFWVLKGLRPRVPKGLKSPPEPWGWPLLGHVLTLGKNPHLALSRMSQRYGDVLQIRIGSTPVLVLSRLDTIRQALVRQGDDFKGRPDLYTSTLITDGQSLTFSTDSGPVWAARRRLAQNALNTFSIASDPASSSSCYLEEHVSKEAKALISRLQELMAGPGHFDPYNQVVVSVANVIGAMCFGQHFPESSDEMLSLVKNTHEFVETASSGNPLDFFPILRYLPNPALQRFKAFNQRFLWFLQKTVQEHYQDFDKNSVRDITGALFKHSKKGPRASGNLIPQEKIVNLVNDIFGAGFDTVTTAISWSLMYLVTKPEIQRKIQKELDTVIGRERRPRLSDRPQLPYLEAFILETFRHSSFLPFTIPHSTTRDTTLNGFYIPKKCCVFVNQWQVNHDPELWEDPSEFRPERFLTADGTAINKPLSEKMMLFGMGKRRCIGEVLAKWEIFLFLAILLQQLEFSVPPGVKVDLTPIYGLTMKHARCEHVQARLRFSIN
The data set is described as follows: Inhibition of human CYP1A2 by fluorescence assay. Format: ADME. In short, it runs like this: as §1

Data set [6] in a line: Blood Clearance in rat at 3 mg/kg, po. Type of data set: ADME, organism-based. Further details: dose 3 mg/kg, route oral. Particulars: whole blood. An outline of the steps:
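Rats dosed orally at 3 mg/kg; blood sampled via the hepatic portal vein and heart. Estimated clearance derived from in vivo hepatic extraction, taking rat liver blood flow as 85 (mL/min)/kg.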

Data set [7] in a line: Plasma protein binding in rat at 3 mg/kg, po. Type of data set: ADME, organism-based. Further details: dose 3 mg/kg, route oral. The settings on record: read-out: PPB (converted).
Data set [8] can be described thus: Cmax in rat blood at 3 mg/kg, po. Format: ADME, organism-based. Further details: dose 3 mg/kg, route oral. Particulars: whole blood.
The next data set concerns Brain. The data set is described as follows: Brain tissue binding in rat at 3 mg/kg, po. Format: ADME, organism-based. Set-up: dose 3 mg/kg, route oral. The settings on record: in vivo.
Data set [9] in a line: Apparent permeability of the compound. Type of data set: ADME. Particulars: not told. In short, it runs like this: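 Artificial membrane permeability: donor holds 10 mM sample in pH 7.05 phosphate buffer with 0.5% hydroxypropylcyclodextrin. Membrane is 1.8% phosphatidylcholine and 1% cholesterol in decane. Donor and acceptor concentrations measured by LCMS after 3 h at room temperature; permeability expressed in nm/s.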

Data set [10] in a line: AUC (0 to t) in rat blood at 3 mg/kg, po. Format: ADME, organism-based. Particulars: whole blood. Further details: dose 3 mg/kg, route oral.
Data set [11] in a line: Distribution coefficient, log D of the compound at pH 7.4. The settings on record: octanol/water. Format: physicochemical.

What is called logD is the decadic logarithm of the distribution of all forms, ionised or not, between an organic phase and buffer at a given pH. A high value points to a more lipophilic compound. A word on the solubility (kinetic): it is the concentration staying in solution when a stock, usually in DMSO, is diluted into the medium. What is called IC50 is the concentration at which inhibition is half-maximal. The EC50 is the concentration that produces a half-maximal response. One may read the CL/F as the apparent clearance, not corrected for the fraction that reaches the circulation. What is called Cmax is the maximum level reached in the sampled fluid or tissue. For orientation: Papp means the rate of passage across a membrane or cell layer, normalised by area and donor concentration. In general, AUC(0-t) refers to exposure summed from dosing to a finite time, without extrapolation to infinity. A higher AUC(0-t) goes with more exposure.

T1 sequence (P42262 whole entry, canonical isoform): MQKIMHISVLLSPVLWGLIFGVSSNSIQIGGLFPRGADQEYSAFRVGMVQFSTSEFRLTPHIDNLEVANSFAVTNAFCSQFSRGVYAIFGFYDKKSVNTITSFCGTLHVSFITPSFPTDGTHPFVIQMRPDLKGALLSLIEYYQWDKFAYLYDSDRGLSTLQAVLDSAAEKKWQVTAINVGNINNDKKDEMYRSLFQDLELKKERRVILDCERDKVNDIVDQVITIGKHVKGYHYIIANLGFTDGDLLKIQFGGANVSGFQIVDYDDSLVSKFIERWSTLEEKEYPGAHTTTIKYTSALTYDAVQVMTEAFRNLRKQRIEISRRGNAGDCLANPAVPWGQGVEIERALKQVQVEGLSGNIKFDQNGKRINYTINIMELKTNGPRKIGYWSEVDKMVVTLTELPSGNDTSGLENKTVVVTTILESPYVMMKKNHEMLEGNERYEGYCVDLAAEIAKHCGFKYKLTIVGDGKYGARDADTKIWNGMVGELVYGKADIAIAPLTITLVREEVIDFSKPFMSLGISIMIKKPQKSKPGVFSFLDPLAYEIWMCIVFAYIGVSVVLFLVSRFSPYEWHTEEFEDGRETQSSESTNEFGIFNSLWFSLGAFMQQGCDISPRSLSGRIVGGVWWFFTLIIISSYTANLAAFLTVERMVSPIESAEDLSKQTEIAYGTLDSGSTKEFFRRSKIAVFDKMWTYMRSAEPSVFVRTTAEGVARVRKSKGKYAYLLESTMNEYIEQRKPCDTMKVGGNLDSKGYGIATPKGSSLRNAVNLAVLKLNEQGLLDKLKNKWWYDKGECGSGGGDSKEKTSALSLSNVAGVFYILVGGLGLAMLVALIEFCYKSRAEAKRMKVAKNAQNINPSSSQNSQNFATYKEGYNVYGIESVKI
Sequence of Cytochrome P450 2C19 (P33261 whole entry): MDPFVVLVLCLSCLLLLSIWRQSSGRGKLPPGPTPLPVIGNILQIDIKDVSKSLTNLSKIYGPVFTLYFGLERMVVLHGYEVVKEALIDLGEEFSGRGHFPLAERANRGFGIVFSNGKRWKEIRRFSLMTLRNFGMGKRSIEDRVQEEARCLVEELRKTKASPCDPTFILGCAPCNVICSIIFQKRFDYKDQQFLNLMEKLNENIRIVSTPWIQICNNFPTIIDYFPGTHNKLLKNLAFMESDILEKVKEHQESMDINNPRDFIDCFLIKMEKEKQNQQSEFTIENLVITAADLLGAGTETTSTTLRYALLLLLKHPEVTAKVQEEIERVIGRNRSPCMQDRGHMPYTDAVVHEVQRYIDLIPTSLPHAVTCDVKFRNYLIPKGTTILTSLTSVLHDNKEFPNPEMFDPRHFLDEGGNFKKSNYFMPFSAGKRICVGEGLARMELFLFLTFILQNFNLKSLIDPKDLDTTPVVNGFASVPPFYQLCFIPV
Sequence of Cytochrome P450 2C9 (P11712 whole entry): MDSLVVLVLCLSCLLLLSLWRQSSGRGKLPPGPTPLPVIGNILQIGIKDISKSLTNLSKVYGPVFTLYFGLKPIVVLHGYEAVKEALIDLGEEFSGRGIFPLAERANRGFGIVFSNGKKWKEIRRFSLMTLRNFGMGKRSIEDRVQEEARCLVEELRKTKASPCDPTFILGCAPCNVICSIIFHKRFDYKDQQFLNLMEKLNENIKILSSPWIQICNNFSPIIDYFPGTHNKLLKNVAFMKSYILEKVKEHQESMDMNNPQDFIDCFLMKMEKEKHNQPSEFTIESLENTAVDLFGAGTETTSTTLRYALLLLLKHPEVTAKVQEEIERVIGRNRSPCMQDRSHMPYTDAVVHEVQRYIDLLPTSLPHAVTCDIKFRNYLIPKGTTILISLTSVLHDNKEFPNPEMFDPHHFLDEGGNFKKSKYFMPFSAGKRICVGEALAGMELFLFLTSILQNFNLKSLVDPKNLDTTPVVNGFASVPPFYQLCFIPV
Sequence of Cytochrome P450 2D6 (P10635 whole entry): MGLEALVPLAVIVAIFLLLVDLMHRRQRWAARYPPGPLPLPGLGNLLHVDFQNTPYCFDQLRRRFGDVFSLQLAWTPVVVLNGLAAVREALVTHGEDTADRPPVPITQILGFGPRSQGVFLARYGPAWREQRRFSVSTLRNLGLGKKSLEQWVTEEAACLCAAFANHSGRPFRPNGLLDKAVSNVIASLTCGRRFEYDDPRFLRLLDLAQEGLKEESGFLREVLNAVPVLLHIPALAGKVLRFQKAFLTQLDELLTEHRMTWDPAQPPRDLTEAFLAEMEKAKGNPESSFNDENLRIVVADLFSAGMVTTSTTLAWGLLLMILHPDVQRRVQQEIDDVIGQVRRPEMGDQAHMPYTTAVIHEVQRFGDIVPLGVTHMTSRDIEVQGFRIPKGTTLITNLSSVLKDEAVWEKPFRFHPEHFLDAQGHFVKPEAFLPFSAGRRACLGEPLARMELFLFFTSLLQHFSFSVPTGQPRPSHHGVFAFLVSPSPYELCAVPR
Sequence of Cytochrome P450 3A4 (P08684 whole entry): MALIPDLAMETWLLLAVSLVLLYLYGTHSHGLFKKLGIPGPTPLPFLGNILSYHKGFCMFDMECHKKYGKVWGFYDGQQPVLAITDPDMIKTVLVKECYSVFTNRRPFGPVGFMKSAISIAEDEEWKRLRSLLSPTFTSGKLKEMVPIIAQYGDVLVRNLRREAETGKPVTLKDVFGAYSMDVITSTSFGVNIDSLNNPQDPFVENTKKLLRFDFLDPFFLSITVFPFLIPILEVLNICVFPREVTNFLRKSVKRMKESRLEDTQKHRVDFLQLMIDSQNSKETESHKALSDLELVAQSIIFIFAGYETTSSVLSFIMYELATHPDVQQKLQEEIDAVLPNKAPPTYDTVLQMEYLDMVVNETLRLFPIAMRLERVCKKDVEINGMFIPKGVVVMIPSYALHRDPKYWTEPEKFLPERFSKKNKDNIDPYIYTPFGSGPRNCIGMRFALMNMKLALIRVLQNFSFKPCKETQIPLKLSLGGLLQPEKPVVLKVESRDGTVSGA

`CC(=O)Cc1ccc(-n2nc(C(F)(F)F)c3c2CCCC3)cc1` had a logD in [1] of 3. In data set [2], the kinetic solubility was found to be 44 µg/mL (≈ 137 µM). For the same compound, the IC50 against Cytochrome P450 2C9 is at most 1 µM; at Cytochrome P450 2C19 it was 2 µM; against Cytochrome P450 3A4, at most 1 µM; in [5], at most 1 µM; on Cytochrome P450 2D6 it was at most 1 µM; at Cytochrome P450 1A2, at most 1 µM. For the same compound, on Glutamate receptor 2 [3], the Activity was found to be 111%. In addition, the EC50 at Glutamate receptor 2 [4] is 3.98 µM.
On to `CC(C)S(=O)(=O)NCc1ccc(-n2nc(C(F)(F)F)c3c2CCCC3)cc1`, for which, in data set [1], the logD was determined as 2.8. The compound also returned a kinetic solubility in [2] of 11 µg/mL (≈ 27.4 µM). The Activity at Glutamate receptor 2 [3] stood at 79%. Moreover, the EC50 on Glutamate receptor 2 [4] is 10 µM. The same compound yielded an IC50 in data set [5] above 10 µM.
In turn, `O=S(=O)(NCc1ccc(-n2nc(C(F)(F)F)c3c2CCCC3)cc1)C1CC1` had a log distribution coefficient (logD) in data set [1] of 3.2. The same compound had a solubility (kinetic) in data set [2] of 12 µg/mL (≈ 30 µM). Moreover, the Activity on Glutamate receptor 2 [3] came out at 112%. At Glutamate receptor 2 [4], the EC50 is 10 µM. The compound also came in with an IC50 in [5] above 10 µM.
Regarding `O=C(c1ccc(-n2nc(C(F)(F)F)c3c2COCC3)cc1)N1CCCC1`, the CL/F in data set [6] stood at 13 mL/min/kg. Further, in data set [7], the fraction unbound is 0.067. In [2], this compound came in with a kinetic solubility of 104 µg/mL (≈ 285 µM). In data set [8], this compound had a Cmax of 225 ng/mL. Also, in the data set on Brain, the “Brain tissue binding (% bound)” value is recorded as 95.5%. Besides, the Papp in data set [9] worked out at 49 ×10⁻⁶ cm/s. In data set [10], the AUC(0-t) turned out to be 733 ng·h/mL. In data set [11], the logD is 2.6. Further, the IC50 against Cytochrome P450 2C9, at Cytochrome P450 2C19, against Cytochrome P450 3A4, on Cytochrome P450 2D6 and against Cytochrome P450 1A2 was above 10 µM in each case. Besides, the Activity at Glutamate receptor 2 [3] is 75%. Moreover, the EC50 on Glutamate receptor 2 [4] is 100 µM.
Take `CN1CCc2c(C(F)(F)F)nn(-c3ccc(CN4CCCC4=O)cc3)c2C1`: the CL/F in data set [6] was determined as 22 mL/min/kg. For the same compound, the fraction unbound in data set [7] is 0.142. In addition, the solubility (kinetic) in data set [2] worked out at 93 µg/mL (≈ 246 µM). Besides, the highest concentration (Cmax) in data set [8] was 131 ng/mL. Moreover, the “Brain tissue binding (% bound)” value with Brain is reported as 63%. The Papp in data set [9] turned out to be 43 ×10⁻⁶ cm/s. Besides, in data set [10], the AUC(0-t) was found to be 294 ng·h/mL. In data set [11], this compound registered a logD of 2. Moreover, the IC50 on Cytochrome P450 2C9, against Cytochrome P450 2C19, at Cytochrome P450 3A4, against Cytochrome P450 2D6 and on Cytochrome P450 1A2 was above 10 µM in each case. The Activity on Glutamate receptor 2 [3] came out at 102%. Further, the EC50 on Glutamate receptor 2 [4] was 39.8 µM.
`O=C1CCCN1Cc1ccc(-n2nc(C(F)(F)F)c3c2COCC3)cc1`: the fraction unbound in [7] was 0.057. This compound yielded a solubility (kinetic) in data set [2] of 123 µg/mL (≈ 337 µM). For the same compound, the Cmax in data set [8] was 331 ng/mL. Moreover, in the data set with Brain, the “Brain tissue binding (% bound)” value is listed as 94.9%. The Papp in data set [9] was 44 ×10⁻⁶ cm/s. In data set [10], the AUC(0-t) came to 824 ng·h/mL. This compound also yielded a logD in data set [11] of 2.6. The IC50 on Cytochrome P450 2C9, against Cytochrome P450 2C19, against Cytochrome P450 3A4, at Cytochrome P450 2D6 and against Cytochrome P450 1A2 was above 10 µM in each case. The Activity at Glutamate receptor 2 [3] was 116%. In addition, the EC50 at Glutamate receptor 2 [4] is 5.01 µM.
